Bioassay records: PubChem, Johns Hopkins Ion Channel Center
Hits are enriched below; roughly 3.7% of the tested compounds scored in any of these assays.
KCNK9 inh: KCNK9 potassium channel inhibitors, primary screen, HEK293 cells, thallium flux; FluxOR thallium flux fluorescence; active compounds read low; B-score at 10 µM; hit rate 1.2% among 310,000; AID 488922, 2010;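 active = ratio B-score over 3 SD below the library mean, with starting fluorescence within 5 SD of its mean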;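 also: negative B-score means less thallium flux so channel inhibition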
hERG protect: hERG rescue from dofetilide block, primary screen, cell-based, CHO-hERG, FluxOR thallium flux, dofetilide IC70; Voltage-gated inwardly rectifying potassium channel KCNH2 (Homo sapiens), Q12809; dofetilide IC70 present; activation (rescue from dofetilide block), less the hit threshold, % at 10 µM; hit rate 0.51% among 310,000; AID 1511, 2009;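 active = activation above the mean of controls blocked by dofetilide plus 5 SD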;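 also: thallium influx through hERG after potassium depolarization seen as dye fluorescence rise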
KCNQ1 block: inhibitors of human KCNQ1 channel, primary screen, cell-based, thallium flux, high-throughput; AID 2642, 2010; hit rate 1.3% among 310,000; CHO-K1 KCNQ1, FluxOR thallium flux fluorescence; active compounds read high; B-score at 10 µM;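 active = compounds whose thallium flux B-score, printed positive for inhibition, exceeds three library SD while starting fluorescence stays within three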;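 also: channel opened by potassium depolarization with thallium stimulus after 20 min compound exposure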
Target sequence (P51787 whole entry, looked up): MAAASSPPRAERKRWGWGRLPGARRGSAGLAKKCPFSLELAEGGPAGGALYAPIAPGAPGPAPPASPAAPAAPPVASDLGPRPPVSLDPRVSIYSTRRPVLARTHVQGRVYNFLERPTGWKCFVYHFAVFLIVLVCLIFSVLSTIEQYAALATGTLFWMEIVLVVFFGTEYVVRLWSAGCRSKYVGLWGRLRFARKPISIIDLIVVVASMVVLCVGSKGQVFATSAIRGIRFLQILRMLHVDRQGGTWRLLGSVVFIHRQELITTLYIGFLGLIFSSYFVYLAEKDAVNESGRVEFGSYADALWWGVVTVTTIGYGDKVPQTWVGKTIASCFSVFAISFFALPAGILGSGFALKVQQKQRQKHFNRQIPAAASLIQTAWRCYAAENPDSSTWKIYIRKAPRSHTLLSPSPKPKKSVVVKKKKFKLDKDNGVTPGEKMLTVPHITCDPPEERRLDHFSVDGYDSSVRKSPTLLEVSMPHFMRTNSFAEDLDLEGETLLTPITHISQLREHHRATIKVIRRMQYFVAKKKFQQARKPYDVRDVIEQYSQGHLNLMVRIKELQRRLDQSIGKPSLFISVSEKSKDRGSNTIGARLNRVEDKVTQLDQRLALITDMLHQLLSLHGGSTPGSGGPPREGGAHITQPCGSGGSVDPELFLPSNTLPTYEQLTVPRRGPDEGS
Kir21 block: inhibitors of mouse Kir2.1 inward-rectifier potassium channel; hit rate 0.85% among 310,000; B-score at 10 µM; HEK293-Kir2.1, FluxOR thallium flux fluorescence; active compounds read low;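 active = fluorescence ratio B-score at or below minus 3 SD of library scores, with starting-brightness B-score within 2 SD, cut at about -4.2 in these data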;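 also: channel flux triggered by added potassium and thallium sulfate stimulus; B-score of peak minus minimum fluorescence over baseline after thallium stimulus; more negative B-score means stronger Kir2.1 block with less thallium influx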
KCNQ1 act: potentiators or activators of KCNQ1 channel, primary screen, cell-based, thallium flux, high-throughput. Potassium voltage-gated channel subfamily KQT member 1 (Homo sapiens), P51787. CHO-K1 KCNQ1, thallium flux FluxOR fluorescence; active compounds read high. B-score at 10 µM. hit rate 0.35% among 310,000. AID 2648, 2010;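 active = fluorescence ratio B-score, a plate-corrected score, at least three library SD, with initial intensity B-score within 5 SD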
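assay system = KCNQ1-transfected CHO-K1 cells | medium = assay buffer with matched DMSO | probe or stimulus = depolarizing K+/Tl+ stimulus, K2SO4 and Tl2SO4 each 12.5 mM in 5x stock | dosing = single dose | incubation = dye 90 min, compound 20 min, room temperature | detection = kinetic FluxOR fluorescence, 10 s baseline plus 110 s post-stimulus | evaluation = ratio B score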
KCNK3 inh: human KCNK3 channel inhibitors, primary screen, CHO cells, FluxOR thallium flux, B-score; Potassium channel subfamily K member 3 (Homo sapiens), O14649; B-score at 10 µM; hit rate 0.84% among 340,000; FluxOR fluorescence; active compounds read low;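 active = B-score under library mean minus 4 SD, starting fluorescence ratio at most library mean plus 5 SD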;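 also: more negative B-score means stronger inhibition of thallium flux through KCNK3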
KCNK9 block conf: KCNK9 potassium channel inhibitors, confirmation, HEK293 cells, thallium flux, duplicate; inhibition, % at 10 µM; hit rate 43% among 4,900; FluxOR thallium flux fluorescence; shares compounds with KCNK9 inh; AID 492992, 2010;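 active = thallium signal inhibited by more than 5 SD of the compound-free buffer control wells, on both duplicate plates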;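 also: 0% = assay buffer control wells without compound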
Kir2-1 spec: mouse Kir2.1 channel inhibition, confirmation, selectivity assay for KCNK9 modulator project, cell-based, HEK293, thallium flux. shares compounds with KCNK9 inh. Kir2.1 cells, FluxOR thallium flux fluorescence. inhibition, % at 10 µM. hit rate 4% among 4,900. AID 492993, 2010;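 active = thallium signal drop more than 5 SD beyond the mean of the no-compound control wells, seen in both duplicate plates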;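 also: signal is fluorescence rise after thallium addition divided by baseline fluorescence; plate controls were assay buffer only for no effect and full block by chlorpromazine control for full effect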
HEK293 Tl ctr: thallium flux in non-induced HEK293 cells, confirmation, counter-screen for KCNK9 inhibitor project, cell-based, second counter screen, non-induced KCNK9-HEK293; shares compounds with KCNK9 inh; FluxOR thallium flux; inhibition, % at 10 µM; hit rate 40% among 4,900;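 active = thallium signal drop beyond 5 SD of the untreated control mean, on both duplicate plates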;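 also: plate controls were buffer only IC0 wells for no effect and SID17386958 at its maximal inhibitory level for full effect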
An asterisk follows results filed as active; i = inactive; x = no result shown.

SMILES	KCNK9 inh	hERG protect	KCNQ1 block	Kir21 block	KCNQ1 act	KCNK3 inh	KCNK9 block conf	Kir2-1 spec	HEK293 Tl ctr
Cc1cc(=S)nc(-c2ccccn2)[nH]1	i	1.8	i	1.2	i	i	x	x	x
COC(=O)COc1ccc2c(c1)O/C(=C\c1ccco1)C2=O	i	-6.8	i	-0.87	i	i	x	x	x
O=C(Nc1cccc(S(=O)(=O)NC2=NCCC2)c1)c1ccccc1OC(F)F	i	-3.0	i	0	i	i	x	x	x
CC(=O)NC(CC(=O)Oc1ccc(C)cc1Br)c1ccccc1 (stereo unspecified)	i	-0.5	i	0.03	i	i	x	x	x
CN1CCc2c(OCc3ccc(F)cc3)cccc2C1=O	i	-15.3	i	-0.86	i	i	x	x	x
COc1cccc(COC(=O)C2CCN(S(=O)(=O)c3ccc(C)cc3)CC2)c1OC	i	-9.2	i	1.6	i	i	x	x	x
Cc1ccc(OCCCCN(C)Cc2ccccc2)c(Br)c1	i	-13.9	i	-12.5*	i	i	i	79.5%*	i
Cc1ccc(C2(C)NC(=O)N(CC(=O)N(Cc3ccccc3)C(C)(C)C)C2=O)cc1 (stereo unspecified)	i	-18.5	i	-0.67	i	i	x	x	x
CSc1ccc(S(=O)(=O)Nc2c(C)n(C)n(-c3ccccc3)c2=O)cc1	i	-5.3	i	-0.82	i	i	x	x	x
CCOc1ccc(OCC(=O)Nc2nccs2)cc1	i	-2.8	i	1.15	i	i	x	x	x
Cc1ccc(NC(=O)CNc2cccc(Br)c2)cc1S(=O)(=O)N1CCOCC1	x	x	x	x	x	i	x	x	x
O=Cc1ccccc1-c1cn(CN2C(=O)c3ccccc3C2=O)nn1	i	-2.8	i	-0.81	i	i	x	x	x
CCC(C(=O)Nc1nc(C)c(C(=O)OC)s1)c1ccccc1 (stereo unspecified)	-9.38*	-13.2	i	-1.44	i	i	30.0%*	i	26.0%*
O=C(Nc1nc(-c2ccccc2)nc2ccccc12)c1ccc(F)cc1	-8.43*	-12.3	i	1.33	i	i	29.5%*	i	i
O=c1c2ccccc2c(-c2ccccc2)nn1-c1cc(Cl)ccc1[N+](=O)[O-]	x	x	x	x	x	i	x	x	x
CCCCCCCCNC(=O)/C(C#N)=C/c1ccc2c(c1)OCCO2	i	0.9	i	-0.98	i	i	i	i	i
CCCCCCCc1c(C#N)c(N)[nH]c(=S)c1C#N	i	-18.9	7*	0.1	i	i	i	i	i
C/C(CCC(C)C)=N\NS(=O)(=O)c1ccc(C)c([N+](=O)[O-])c1	-8.94*	-9.8	i	-0.57	i	i	63.5%*	i	41.0%*
COc1ccccc1OCCOc1ccc(/C=C2\C(=N)N3N=C(S(C)(=O)=O)SC3=NC2=O)cc1	i	-25.8	i	0.49	i	i	i	i	i
CC(OC(=O)c1ccccc1NS(=O)(=O)c1cccc(C(F)(F)F)c1)C(=O)N(C)Cc1ccccc1 (stereo unspecified)	-13*	-8.9	i	1.51	i	i	64.5%*	i	31.0%*
Cc1cc(C)n2c(Nc3ccc4c(c3)OCCO4)c(-c3ccccc3)nc2n1	-11.4*	-18.3	i	0.18	i	i	39.0%*	i	28.5%*
COc1ccc(-c2nc(-c3ccccc3)c(-c3cc([N+](=O)[O-])ccc3C)[nH]2)cc1OC	-12.2*	-7.3	14*	0.22	i	i	54.5%*	i	33.0%*
COC(=O)C1CC2=C(CCCC2=O)N(c2ccccc2)C1=O (stereo unspecified)	x	x	x	x	x	i	x	x	x
CCn1ncc(/C=N/NC(=O)c2ccc3c(c2)OCO3)c1C	i	-5.1	i	-0.06	i	i	x	x	x
COc1cc(/C=N/O)cc(Br)c1OCc1ccc(Cl)cc1	i	-8.7	i	0.68	i	i	x	x	x
SMILES	KCNK9 inh	hERG protect	KCNQ1 block	Kir21 block	KCNQ1 act	KCNK3 inh	KCNK9 block conf	Kir2-1 spec	HEK293 Tl ctr
Cc1cc2c(cc1S(=O)(=O)NCCc1ccccc1)NC(=O)CO2	i	-6.9	i	-2.98	i	i	x	x	x
Cc1ccc(-c2csc(NC(=O)c3ccc(-c4ccccc4)cc3)n2)o1	-9.75*	-15.3	i	0.6	i	i	i	i	i
c1ccc(Cc2noc(CN3CCCN(C4Cc5ccccc5C4)CC3)n2)cc1	i	-17.4	i	0	i	i	x	x	x
O=C(NCc1ccco1)c1cc(NS(=O)(=O)c2cccc([N+](=O)[O-])c2)ccc1O	i	-11.3	i	0.44	i	i	i	i	i
C=CC[n+]1c(-c2ccc(Cl)cc2Cl)csc1Nc1c(C)n(C)n(-c2ccccc2)c1=O	i	-19.7	i	-0.54	i	i	i	i	i
COc1ccccc1OCCSc1nnc(C)n1-c1ccccc1	i	-6.0	i	0.38	i	i	x	x	x
COc1cccc(CNC(=O)C(Cc2ccccc2)n2cccc2)c1 (stereo unspecified)	i	-13.7	i	0.66	i	i	i	i	i
